Experiment [1] concerns the target Cholinesterase (Homo sapiens, UniProt P06276). The experiment can be described thus: Inhibition of human BChE using butyrylthiocholine iodide as substrate preincubated for 10 mins before substrate addition after 15 mins by Ellman's method. Set-up: concentration or dose not given beside the values. (DTNB colorimetry detects thiols as they appear.)
For experiment [2], the system named is NCI-H157. Nature of the experiment: Antiproliferative activity against human NCI-H157 cells at 1 uM after 48 hrs by SRB assay. The format is functional. The method, boiled down:
(§1)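 H157 lung carcinoma cells were seeded at 10⁴ cells per well in 96-well plates and grown 24 h at 37 °C in 5% CO₂ to a monolayer. Compounds were added at […]. Cells were fixed, stained with 0.4% w/v sulforhodamine B in 1% acetic acid for 30 min at room temperature, rinsed in acetic acid, and the dye dissolved in 10 mM Tris base for 10 min.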
Background: In SRB staining, fixed cells bind dye roughly in proportion to their protein.

The target of experiment [3] is Acetylcholinesterase (Electrophorus electricus, UniProt O42275). Nature of the experiment: (§2) Inhibition of electric eel acetylcholinesterase using acetylthiocholine iodide as substrate preincubated for 10 mins before substrate addition after 15 mins by Ellman's method.
The target in experiment [4] is Acetylcholinesterase (Electrophorus electricus) (UniProt O42275). Described as §2. Also noted: concentration or dose not given beside the values.
The test system of experiment [5] is NCI-H157. The experiment can be described thus: Antiproliferative activity against human NCI-H157 cells at 100 uM after 48 hrs by SRB assay. The format is functional. The method, boiled down: as §1

Broadly, the inhibition is the relative decrease from the control value, in per cent. By IC50 is commonly meant the concentration that inhibits the measured activity by half.

Sequence of Cholinesterase (P06276 whole entry): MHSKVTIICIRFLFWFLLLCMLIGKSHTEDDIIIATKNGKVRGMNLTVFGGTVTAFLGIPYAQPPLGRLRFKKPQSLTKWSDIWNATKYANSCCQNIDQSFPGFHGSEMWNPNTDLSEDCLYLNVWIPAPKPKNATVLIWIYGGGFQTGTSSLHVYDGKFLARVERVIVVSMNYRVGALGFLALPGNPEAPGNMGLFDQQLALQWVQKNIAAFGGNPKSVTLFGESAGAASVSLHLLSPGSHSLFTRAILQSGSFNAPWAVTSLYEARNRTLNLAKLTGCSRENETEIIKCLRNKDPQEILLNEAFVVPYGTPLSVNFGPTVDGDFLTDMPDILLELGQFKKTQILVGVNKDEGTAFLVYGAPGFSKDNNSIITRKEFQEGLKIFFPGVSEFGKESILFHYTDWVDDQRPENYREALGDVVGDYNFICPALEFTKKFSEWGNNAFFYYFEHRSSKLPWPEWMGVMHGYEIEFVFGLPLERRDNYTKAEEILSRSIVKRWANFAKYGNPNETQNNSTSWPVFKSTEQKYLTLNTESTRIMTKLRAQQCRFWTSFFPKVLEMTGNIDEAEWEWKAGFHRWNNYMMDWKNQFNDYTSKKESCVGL
Sequence of Acetylcholinesterase (O42275 whole entry): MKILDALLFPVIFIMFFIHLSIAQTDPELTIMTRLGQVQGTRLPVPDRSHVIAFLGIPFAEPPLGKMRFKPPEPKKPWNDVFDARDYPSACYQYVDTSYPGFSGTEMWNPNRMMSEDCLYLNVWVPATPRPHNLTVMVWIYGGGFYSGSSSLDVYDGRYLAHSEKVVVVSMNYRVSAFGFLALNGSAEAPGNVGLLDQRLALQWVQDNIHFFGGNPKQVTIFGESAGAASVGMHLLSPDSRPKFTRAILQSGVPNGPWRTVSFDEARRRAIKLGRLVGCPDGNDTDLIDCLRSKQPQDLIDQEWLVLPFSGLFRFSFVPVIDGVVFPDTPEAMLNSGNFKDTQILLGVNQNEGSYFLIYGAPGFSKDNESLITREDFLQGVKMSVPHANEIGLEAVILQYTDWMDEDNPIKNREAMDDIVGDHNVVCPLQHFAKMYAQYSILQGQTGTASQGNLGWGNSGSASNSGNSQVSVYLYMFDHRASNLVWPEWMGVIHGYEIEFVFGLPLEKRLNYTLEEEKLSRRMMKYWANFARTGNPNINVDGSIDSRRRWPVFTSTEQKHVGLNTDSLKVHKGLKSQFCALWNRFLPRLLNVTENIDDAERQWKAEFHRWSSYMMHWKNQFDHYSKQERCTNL
Sequence of Acetylcholinesterase (Electrophorus electricus) (O42275 24-633 limits assumed): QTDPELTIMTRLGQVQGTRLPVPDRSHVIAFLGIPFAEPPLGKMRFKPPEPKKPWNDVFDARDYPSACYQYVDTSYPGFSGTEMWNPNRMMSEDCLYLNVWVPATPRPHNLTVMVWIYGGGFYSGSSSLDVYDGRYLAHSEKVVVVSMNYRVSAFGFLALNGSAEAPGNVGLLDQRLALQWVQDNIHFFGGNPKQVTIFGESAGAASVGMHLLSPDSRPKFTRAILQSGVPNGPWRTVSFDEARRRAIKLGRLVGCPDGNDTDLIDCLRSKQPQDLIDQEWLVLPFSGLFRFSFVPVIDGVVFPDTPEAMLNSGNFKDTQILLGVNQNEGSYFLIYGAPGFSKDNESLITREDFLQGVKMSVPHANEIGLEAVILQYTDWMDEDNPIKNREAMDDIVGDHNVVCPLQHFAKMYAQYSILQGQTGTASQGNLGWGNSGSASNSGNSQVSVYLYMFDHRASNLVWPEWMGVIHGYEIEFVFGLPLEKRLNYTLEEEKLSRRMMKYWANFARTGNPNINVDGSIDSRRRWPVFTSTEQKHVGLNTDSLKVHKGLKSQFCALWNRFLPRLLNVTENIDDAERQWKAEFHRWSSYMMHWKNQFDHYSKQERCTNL

In turn, `COc1ccc(/C=C/C(=O)Nc2cc(OC)c(OC)c(OC)c2)cc1[N+](=O)[O-]` came in with an inhibition in experiment [1] of 28.1%. Also, the Activity in experiment [2] is given as 66%. Also, in experiment [3], the IC50 turned out to be 6.69 µM.

As to `CN(C)C(=O)Oc1cccc([N+](C)(C)C)c1` [NEOSTIGMINE], the IC50 in experiment [1] is 49.1 µM; in experiment [3] it was 22 µM.

Consider `COc1cc(NC(=O)/C=C/c2cc(O)ccc2O)cc(OC)c1OC`, for which the inhibition in experiment [1] was 36.2%; in experiment [4], 30.3%. The Activity in experiment [2] is 60%.

On to `COc1cc(NC(=O)/C=C/c2ccc(O)c(O)c2)cc(OC)c1OC`, for which the inhibition in experiment [1] stood at 34.6%; in experiment [4], 36.4%.

Molecule `COc1cccc(/C=C/C(=O)Nc2cc(OC)c(OC)c(OC)c2)c1` showed an inhibition in experiment [1] of 41.8%. Also, the IC50 in experiment [3] amounted to 12.9 µM.

Take `C=CCOc1ccc(/C=C/C(=O)Nc2cc(OC)c(OC)c(OC)c2)cc1`: the inhibition in experiment [1] amounted to 32.6%; in experiment [4] it was 33.6%.

On to `COc1cc(NC(=O)/C=C/c2c(Cl)cccc2[N+](=O)[O-])cc(OC)c1OC`, for which the inhibition in experiment [4] amounted to 34.2%.

As to `COc1ccc(/C=C/C(=O)Nc2cc(OC)c(OC)c(OC)c2)cc1OCc1ccccc1`, the inhibition in experiment [1] was 31.1%. Further, in experiment [2], the Activity was found to be 61%. This molecule registered a concentration for half-maximal inhibition (IC50) in experiment [3] of 6.02 µM.

Regarding `COc1ccc(/C=C/C(=O)Nc2cc(OC)c(OC)c(OC)c2)cc1O`, the results for the IC50 in experiment [1] and in experiment [3] were 7.65 µM and 4.22 µM, respectively.

Regarding `COc1cc(NC(=O)/C=C/c2cccc(O)c2O)cc(OC)c1OC`, the inhibition in experiment [1] was determined as 41.2%; in experiment [4], 31.2%.

Regarding `COc1cc(NC(=O)/C=C/c2cccc(OC(C)=O)c2)cc(OC)c1OC`, the IC50 in experiment [1] stood at 1.25 µM. Moreover, the inhibition in experiment [4] turned out to be 29.2%.

As to `C=CCOc1ccccc1/C=C/C(=O)Nc1cc(OC)c(OC)c(OC)c1`, in experiment [1], the inhibition is 24.8%. Besides, the IC50 in experiment [3] stood at 1.41 µM.

In turn, `COc1cc(/C=C/C(=O)Nc2cc(OC)c(OC)c(OC)c2)ccc1OCc1ccccc1` displayed an inhibition in experiment [1] of 32.8%. This molecule also showed an IC50 in experiment [3] of 12.6 µM.

The molecule `COc1cc(NC(=O)/C=C/c2ccc(Cl)cc2)cc(OC)c1OC` showed an inhibition in experiment [1] of 25.7%. In experiment [3], this molecule had an IC50 of 31.2 µM.

As to `COc1cc(NC(=O)/C=C/c2cccc(OCc3ccccc3)c2)cc(OC)c1OC`, the IC50 in experiment [1] stood at 3.93 µM; in experiment [3], 6.52 µM.

With `COc1cccc(/C=C/C(=O)Nc2cc(OC)c(OC)c(OC)c2)c1O`, the figures for the IC50 in experiment [1] and in experiment [3] were 5.19 µM and 6.22 µM, respectively.

Regarding `COc1cc(NC(=O)/C=C/c2c(O)cccc2[N+](=O)[O-])cc(OC)c1OC`, the inhibition in experiment [1] was found to be 35.4%. For the same molecule, half-maximal inhibition in experiment [3] (IC50) was put at 12.8 µM.

`COc1cc(/C=C/C(=O)Nc2cc(OC)c(OC)c(OC)c2)ccc1OC(C)=O` yielded an inhibition in experiment [1] of 31.1%. Also, in experiment [3], the IC50 was 4.98 µM.

Molecule `COc1cc(NC(=O)/C=C/c2c(F)cccc2Cl)cc(OC)c1OC` had an IC50 in experiment [1] of 1.32 µM. This molecule also displayed an Activity in experiment [2] of 66%. Also, the inhibition in experiment [4] is 34.1%.

Take `CC[C@]1(O)C[C@H]2CN(CCc3c([nH]c4ccccc34)[C@@](C(=O)OC)(c3cc4c(cc3OC)N(C=O)[C@H]3[C@@](O)(C(=O)OC)[C@H](OC(C)=O)[C@]5(CC)C=CCN6CC[C@]43[C@@H]65)C2)C1` [VINCRISTINE]: the Activity in experiment [5] was 46%.

As for `COc1cc(NC(=O)/C=C/c2ccc(OC(C)=O)cc2)cc(OC)c1OC`, the inhibition is 37.4% in experiment [1] and 36.5% in experiment [4].

Take `COc1cc(NC(=O)/C=C/c2ccc(O)cc2O)cc(OC)c1OC`: the inhibition in experiment [1] was 18.2%; in experiment [4] it was 36.6%.

`COc1cc(NC(=O)/C=C/c2ccc(OCc3ccccc3)cc2)cc(OC)c1OC` came in with an inhibition in experiment [1] of 33.5%. The IC50 in experiment [3] came to 3.72 µM.

On to `COc1cc(NC(=O)/C=C/c2ccc(OCc3ccccc3)cc2O)cc(OC)c1OC`, for which, in experiment [1], the inhibition worked out at 27.2%. In experiment [3], this molecule displayed an IC50 of 1.59 µM.

`COc1cc(NC(=O)/C=C/c2ccccc2OCc2ccccc2)cc(OC)c1OC` yielded an inhibition in experiment [1] of 32.1%. The IC50 in experiment [3] was 0.29 µM.

In experiment [1], `COc1cc(NC(=O)/C=C/c2cccc([N+](=O)[O-])c2)cc(OC)c1OC` registered an inhibition of 26.2%. Besides, the IC50 in experiment [3] was found to be 3.24 µM.

`COc1cc(NC(=O)/C=C/c2ccc(NOC(C)=O)cc2)cc(OC)c1OC`: the IC50 is 3.85 µM in experiment [1] and 12.5 µM in experiment [3].

Source of the values: ChEMBL document CHEMBL3232752, “Synthesis, cytotoxicity and molecular modelling studies of new phenylcinnamide derivatives as potent inhibitors of cholinesterases” (Eur J Med Chem, 2014).
